Reference: PMC8920403 (Drug Delivery, 2022)

Experiments:
VEGF-A = experiment: ELISA of VEGF-A in cornea of alkali burn CNV mice; assay type: in vivo, BALB/c mice; settings: dexamethasone eye drops, days 3 and 7, P < 0.05
Procedure, shortened: (§1)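 Alkali-burn CNV mice (0.1 M NaOH, 20 s) were given saline, test-compound lipid carrier or dexamethasone drops, 5 μL twice daily. On days 3 and 7, five mice per group were killed. Corneas were weighed, frozen at −80 °C, thawed at 4 °C for 0.5 h and minced. Tissue was extracted in 100 μL RIPA on ice for 1.5 h and spun at 12,000 rpm, 4 °C, 5 min. ELISA absorbance was read at 450 nm and normalised to BCA total protein. Mean ± SD; one-way ANOVA, with t test for pairs.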

PDGF-AB = experiment: ELISA of PDGF-AB in cornea of alkali burn CNV mice; assay type: in vivo, BALB/c mice; settings: dexamethasone eye drops, days 3 and 7, P < 0.05
Procedure, shortened: as §1

[1] = tested on: corneal neovascularization (CNV); experiment: Alkali burn injury induced CNV in mice; assay type: in vivo, BALB/c mice; settings: SRB-NLC 0.0125-0.05%, fluorescein staining
Procedure, shortened: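 Male BALB/c mice (20–25 g) were anaesthetised with 1% sodium pentobarbital i.p. (80 mg/kg) plus 0.4% oxybuprocaine drops. 2 μL of 0.1 M NaOH on filter paper was applied to the right central cornea for 20 s, then rinsed with 20 mL saline. Groups of 16 received saline, test-compound lipid carrier (0.05, 0.025 or 0.0125%) or dexamethasone drops, 5 μL twice daily for 7 days. On day 7, corneas from three mice per group were fixed in 4% paraformaldehyde for 48 h, paraffin-processed, and 5 µm sagittal sections were H&E stained.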

[2] = Ocular pharmacokinetics in rabbit eyes; assay type: in vivo, New Zealand White rabbits; settings: after single topical administration; limit of quantitation 0.01 μg/mL
Procedure, shortened: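 Forty-two male New Zealand White rabbits (2.0–2.5 kg) were split into lipid-carrier and suspension groups. Each received a single 50 μL instillation into the lower conjunctival sac of both eyes, with lids held closed for 15 s. At preset times, rabbits were killed with i.v. 4% phenobarbital sodium via the marginal ear vein. After a saline rinse of the ocular surface, aqueous humour was drawn at the limbus with a 26-G needle.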

experimental CNV = settings: oral administration, dose-dependent; ref Seo et al., 2012; cited from earlier work
neovascular corneal area = settings: topical solution 0.05 mg/mL SRB and 0.07 mg/mL DMSO; ref Yildirim et al., 2020; cited from earlier work
endothelial cells = settings: at a dose of 7.5 µg/mL (0.1–100 µg/mL studied); ref Thiele et al., 2013; cited from earlier work

Compound	VEGF-A level in corneal tissue vs saline group (VEGF-A)	PDGF-AB level in corneal tissue vs saline group (PDGF-AB)	Recovery of corneal epithelial defects after alkali burn injury [1]	SRB levels in the aqueous humor (AH) [2] [µg/mL]	Development of experimental CNV (experimental CNV)	Percentage of the neovascular corneal area vs DMSO alone (neovascular corneal area)	Toxic effects on endothelial cells (endothelial cells)
Dexamethasone sodium phosphate	significantly lower	significantly lower					
CNC(=O)c1cc(Oc2ccc(NC(=O)Nc3ccc(Cl)c(C(F)(F)F)c3)cc2)ccn1 [SRB, Sorafenib]			could effectively promote the recovery of corneal epithelial defects	< 0.01	significantly reduced the development of experimental CNV	significantly lower	no toxic effects
